Laboratory results taken from ChEMBL document CHEMBL1138826, “New 1,4-dihydropyridines endowed with NO-donor and calcium channel agonist properties” (J Med Chem, 2004).

Columns and labels:
Rattus norvegicus [1] = species: Rattus norvegicus; assay: Positive inotropic activity on rat papillary muscle electrically stimulated by unipolar square wave pulses; format: functional; conditions: Muscle tissue
Summary of the method: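 Electrically driven rat papillary muscle, 90 min equilibration. Cumulative curves in half-log steps, each step after a plateau, in the presence of 1 µM propranolol and 0.1 µM prazosin added 15 min beforehand. One curve per tissue. EC50 is the mean of 5-7 determinations.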

Rattus norvegicus [2] = species: Rattus norvegicus; assay: Capacity to increase [Ca2+] entry into the vascular smooth muscle was evaluated on rat aorta strips partially depolarized with 10 mM K; format: functional; conditions: Muscle tissue
Summary of the method: (§1)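 Thoracic aorta cut helically, endothelium removed, three strips per vessel, 0.7 g tension, isotonic recording. Equilibrated 1 h, then depolarized twice with 50 mM KCl at 60 min intervals. Cumulative contraction curves run in 10 mM KCl, protected from light. EC50 is the mean of 5-7 determinations.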

Rattus norvegicus [3] = species: Rattus norvegicus; assay: Capacity to increase [Ca2+] entry into the vascular smooth muscle was evaluated on rat aorta strips partially depolarized with 10 mM K+ relative to 50 mM KCl; format: functional, Muscle tissue; summary of the method: as §1
[4] = biological target: T1, Voltage-gated L-type calcium channel (Rattus norvegicus, UniProt P22002+Q02485+P27732); assay: Effect on L-type [Ca2+] channels of rat RIN-m5F insulinoma cells in 10 mM Ba2+, -60 mV holding potential at 3 uM, -20 mV; format: functional
Summary of the method: (§2)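 Whole-cell patch clamp on cultured rat insulinoma RINm5F cells at 22 °C. External solution (mM): 125 NaCl, 10 BaCl2, 1 MgCl, 10 HEPES pH 7.3, 300 nM TTX. Internal solution CsCl/TEACl/EGTA-based with ATP and GTP. Held at -60 mV, stepped to -20 mV, returned to -40 mV. Compounds at 3 µM by fast superfusion. Result is % increase of L-type Ba2+ current, after subtracting the current insensitive to 3 µM nifedipine; 5-22 cells.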

[5] = biological target: T1, Voltage-gated L-type calcium channel; assay: Agonistic potency, mean percentage of increased Ba2+ currents at -20 mV; Range = 200-240%; format: functional; summary of the method: as §2
Rattus norvegicus [6] = species: Rattus norvegicus; assay: Positive inotropic activity on rat papillary muscle electrically stimulated by unipolar square wave pulses in the presence of 1 uM ODQ.; format: functional; conditions: Muscle tissue
Summary of the method: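 Electrically stimulated rat papillary muscle with 1 µM propranolol and 0.1 µM prazosin, plus 1 µM ODQ added at least 15 min before the first dose. Cumulative half-log concentration-response curve, one per tissue, after 90 min equilibration. EC50 is the mean of 5-7 determinations.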

Rattus norvegicus [7] = species: Rattus norvegicus; assay: Capacity to increase [Ca2+] entry into the vascular smooth muscle was evaluated on rat aorta strips partially depolarized with 10 mM K+ in the presence of 1 uM ODQ.; format: functional; conditions: Muscle tissue
Summary of the method: (§3)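 Endothelium-denuded rat thoracic aorta strips under 0.7 g tension, precontracted twice with 50 mM KCl. Cumulative contraction curves in 10 mM KCl, in light-protected conditions, with 1 µM ODQ added at least 15 min before the first agonist concentration. EC50 is the mean of 5-7 determinations.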

Rattus norvegicus [8] = species: Rattus norvegicus; assay: Capacity to increase [Ca2+] entry into the vascular smooth muscle was evaluated on rat aorta strips partially depolarized with 10 mM K+; No effect; format: functional, Muscle tissue; summary of the method: as §1
Rattus norvegicus [9] = species: Rattus norvegicus; assay: Capacity to increase [Ca2+] entry into the vascular smooth muscle was evaluated on rat aorta strips partially depolarized with 10 mM K+ relative to 50 mM KCl in the presence of 1 uM ODQ.; format: functional, Muscle tissue; summary of the method: as §3

SMILES	EC50 (Rattus norvegicus [1]) [nM]	EC50 (Rattus norvegicus [2]) [nM]	Max (Rattus norvegicus [3]) [%]	Increase [4] [%]	Agonistic potency [5] [%]	EC50 (Rattus norvegicus [6]) [nM]	EC50 (Rattus norvegicus [7]) [nM]	EC50 (Rattus norvegicus [8])	Max (Rattus norvegicus [9]) [%]
COC(=O)C1=C(C)NC(C)=C([N+](=O)[O-])C1c1ccccc1C(F)(F)F (stereo unspecified)	170	18	84	320					
CO/C(O)=C1/C(C)=NC(C)=C([N+](=O)[O-])C1c1ccccc1OCc1nonc1C#N (stereo unspecified)	1500	120	62		< 240				
CO/C(O)=C1/C(C)=NC(C)=C([N+](=O)[O-])C1c1ccccc1OCc1no[n+]([O-])c1C#N (stereo unspecified)	5200		0		< 240	5000	210	Not Active	29
CO/C(O)=C1/C(C)=NC(C)=C([N+](=O)[O-])C1c1ccccc1OCc1no[n+]([O-])c1C (stereo unspecified)	1200	100	80		< 240	1300	110		83
CO/C(O)=C1/C(C)=NC(C)=C([N+](=O)[O-])C1c1ccccc1OCc1nonc1C (stereo unspecified)	820	57	85		< 240				
